For three compounds, IC50 and residual activity results are on record in ChEMBL document CHEMBL1136991, “Novel potent BRAF inhibitors: toward 1 nM compounds through optimization of the central phenyl ring” (J Med Chem, 2009).

SMILES strings stand for the structures.

Test [1] has as its target Serine/threonine-protein kinase B-raf (Homo sapiens, UniProt P15056, V600E). The experiment in a line: Inhibition of BRAF V600E mutant-mediated ERK phosphorylation in human WM266.4 cells. Type of test: cell-based. The gist of the method: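 Cellular pathway read-out: ERK phosphorylation (pERK) was measured in WM266.4 melanoma cells and reported as an IC50.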
The target of test [2] is Mitogen-activated protein kinase 14 (Homo sapiens) (UniProt Q16539). The test can be described thus: Inhibition of p38alpha at 1 uM relative to control.
Mitogen-activated protein kinase 14 (Homo sapiens), sequence (Q16539 whole entry): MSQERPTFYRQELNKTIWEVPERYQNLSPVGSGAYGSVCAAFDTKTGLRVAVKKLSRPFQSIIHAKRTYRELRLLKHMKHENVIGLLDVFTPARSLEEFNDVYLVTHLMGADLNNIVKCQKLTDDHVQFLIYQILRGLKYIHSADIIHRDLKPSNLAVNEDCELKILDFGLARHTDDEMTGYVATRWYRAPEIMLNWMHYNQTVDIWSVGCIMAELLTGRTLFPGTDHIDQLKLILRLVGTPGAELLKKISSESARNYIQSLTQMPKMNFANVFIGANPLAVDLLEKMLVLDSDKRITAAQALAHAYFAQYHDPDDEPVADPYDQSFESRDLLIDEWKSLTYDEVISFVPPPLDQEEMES
The target in test [3] is Mitogen-activated protein kinase 11 (Homo sapiens) (UniProt Q15759). The experiment in a line: Inhibition of p38beta at 1 uM relative to control.
Test [4] addresses T1, Mitogen-activated protein kinase 15 (Homo sapiens) (UniProt Q8TD08).
T1 sequence (whole entry): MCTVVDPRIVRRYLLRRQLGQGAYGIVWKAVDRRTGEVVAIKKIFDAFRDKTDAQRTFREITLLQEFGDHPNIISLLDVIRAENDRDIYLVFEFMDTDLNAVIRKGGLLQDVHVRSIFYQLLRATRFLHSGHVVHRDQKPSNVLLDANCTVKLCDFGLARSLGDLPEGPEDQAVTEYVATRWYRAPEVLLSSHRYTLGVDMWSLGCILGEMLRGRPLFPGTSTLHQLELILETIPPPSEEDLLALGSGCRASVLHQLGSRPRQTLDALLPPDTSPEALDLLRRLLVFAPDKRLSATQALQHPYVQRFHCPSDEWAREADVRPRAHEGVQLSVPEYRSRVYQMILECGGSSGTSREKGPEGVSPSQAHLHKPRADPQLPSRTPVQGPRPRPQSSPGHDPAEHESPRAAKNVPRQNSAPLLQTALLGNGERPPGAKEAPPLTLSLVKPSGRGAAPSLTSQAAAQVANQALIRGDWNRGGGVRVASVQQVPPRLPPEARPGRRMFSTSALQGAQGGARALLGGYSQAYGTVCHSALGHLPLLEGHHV
The test can be described thus: Inhibition of ERK8 at 1 uM relative to control.

Test [5] deals with Mitogen-activated protein kinase 9 (Homo sapiens) (UniProt P45984). The test can be described thus: Inhibition of JNK2 at 1 uM relative to control.
Mitogen-activated protein kinase 9 (Homo sapiens), sequence (P45984 whole entry, looked up): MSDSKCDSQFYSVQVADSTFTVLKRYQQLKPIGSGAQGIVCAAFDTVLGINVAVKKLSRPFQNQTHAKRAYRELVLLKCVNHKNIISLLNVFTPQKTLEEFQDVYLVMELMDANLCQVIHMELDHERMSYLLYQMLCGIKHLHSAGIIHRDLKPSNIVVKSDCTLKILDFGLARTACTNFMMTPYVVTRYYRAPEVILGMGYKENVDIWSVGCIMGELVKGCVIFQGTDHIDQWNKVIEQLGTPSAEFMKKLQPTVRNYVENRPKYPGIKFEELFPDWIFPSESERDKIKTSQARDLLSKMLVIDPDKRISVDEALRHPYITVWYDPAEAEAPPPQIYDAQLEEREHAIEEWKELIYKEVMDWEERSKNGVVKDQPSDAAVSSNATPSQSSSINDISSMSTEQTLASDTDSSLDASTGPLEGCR
Test [6] deals with Dual specificity mitogen-activated protein kinase kinase 1 (Homo sapiens) (UniProt Q02750). The experiment in a line: Inhibition of MKK1 at 1 uM relative to control.
The target of test [7] is Serine/threonine-protein kinase pim-3 (Homo sapiens) (UniProt Q86V86). The test can be described thus: Inhibition of PIM3 at 1 uM relative to control.
Test [8] can be described thus: Inhibition of PHK at 1 uM relative to control.
In test [9] the target is Tyrosine-protein kinase CSK (Homo sapiens) (UniProt P41240). The test can be described thus: Inhibition of CSK at 1 uM relative to control.
The target in test [10] is Serine/threonine-protein kinase PLK1 (Homo sapiens) (UniProt P53350). The test can be described thus: Inhibition of okadaic acid activated PLK1 at 1 uM relative to control.
Serine/threonine-protein kinase PLK1 (Homo sapiens), sequence (P53350 whole entry): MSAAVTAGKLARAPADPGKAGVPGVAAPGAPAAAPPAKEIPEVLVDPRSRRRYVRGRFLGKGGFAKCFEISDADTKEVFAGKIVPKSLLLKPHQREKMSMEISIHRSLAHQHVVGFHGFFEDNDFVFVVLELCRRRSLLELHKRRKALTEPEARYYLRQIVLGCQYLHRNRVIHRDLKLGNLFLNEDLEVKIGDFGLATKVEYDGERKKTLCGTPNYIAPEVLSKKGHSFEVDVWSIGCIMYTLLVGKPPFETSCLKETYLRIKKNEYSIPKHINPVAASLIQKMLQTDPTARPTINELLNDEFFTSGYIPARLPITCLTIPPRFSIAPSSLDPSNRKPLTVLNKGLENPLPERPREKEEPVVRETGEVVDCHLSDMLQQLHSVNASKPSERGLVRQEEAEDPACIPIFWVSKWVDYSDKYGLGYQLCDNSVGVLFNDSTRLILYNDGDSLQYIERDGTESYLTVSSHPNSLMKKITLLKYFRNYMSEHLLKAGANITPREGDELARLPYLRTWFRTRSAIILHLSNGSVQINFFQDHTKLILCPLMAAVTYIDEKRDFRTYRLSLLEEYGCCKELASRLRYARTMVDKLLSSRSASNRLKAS
A short description of test [11]: Inhibition of PKA at 1 uM relative to control.
Test [12] deals with T2, 5'-AMP-activated protein kinase subunit beta-1 (Homo sapiens) (UniProt Q9Y478).
T2 sequence (whole entry): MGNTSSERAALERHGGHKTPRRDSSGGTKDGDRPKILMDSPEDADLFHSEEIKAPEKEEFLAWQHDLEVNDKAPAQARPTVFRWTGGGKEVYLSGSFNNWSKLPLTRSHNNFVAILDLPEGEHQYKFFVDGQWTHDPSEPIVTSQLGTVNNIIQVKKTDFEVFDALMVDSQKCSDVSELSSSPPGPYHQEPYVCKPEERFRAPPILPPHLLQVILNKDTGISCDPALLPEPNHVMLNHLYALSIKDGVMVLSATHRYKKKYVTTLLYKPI
The test can be described thus: Inhibition of AMPK at 1 uM relative to control.

Test [13] has as its target Serine/threonine-protein kinase N2 (Homo sapiens) (UniProt Q16513). The experiment in a line: Inhibition of PRK2 at 1 uM relative to control.
Test [14] deals with Serine/threonine-protein kinase pim-2 (Homo sapiens) (UniProt Q9P1W9). The test can be described thus: Inhibition of PIM2 at 1 uM relative to control.
Serine/threonine-protein kinase pim-2 (Homo sapiens), sequence (Q9P1W9 whole entry, looked up): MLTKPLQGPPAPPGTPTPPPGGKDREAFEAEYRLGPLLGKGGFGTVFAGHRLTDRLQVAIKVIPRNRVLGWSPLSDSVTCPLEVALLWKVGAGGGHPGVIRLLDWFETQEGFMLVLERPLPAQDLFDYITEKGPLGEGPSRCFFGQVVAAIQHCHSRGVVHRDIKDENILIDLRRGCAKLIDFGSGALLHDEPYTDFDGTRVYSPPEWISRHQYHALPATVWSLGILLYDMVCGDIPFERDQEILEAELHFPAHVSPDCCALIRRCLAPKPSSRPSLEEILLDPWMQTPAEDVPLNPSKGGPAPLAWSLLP
In test [15] the target is Mitogen-activated protein kinase 8 (Homo sapiens) (UniProt P45983). The experiment in a line: Inhibition of JNK1 at 1 uM relative to control.
Mitogen-activated protein kinase 8 (Homo sapiens), sequence (P45983 whole entry): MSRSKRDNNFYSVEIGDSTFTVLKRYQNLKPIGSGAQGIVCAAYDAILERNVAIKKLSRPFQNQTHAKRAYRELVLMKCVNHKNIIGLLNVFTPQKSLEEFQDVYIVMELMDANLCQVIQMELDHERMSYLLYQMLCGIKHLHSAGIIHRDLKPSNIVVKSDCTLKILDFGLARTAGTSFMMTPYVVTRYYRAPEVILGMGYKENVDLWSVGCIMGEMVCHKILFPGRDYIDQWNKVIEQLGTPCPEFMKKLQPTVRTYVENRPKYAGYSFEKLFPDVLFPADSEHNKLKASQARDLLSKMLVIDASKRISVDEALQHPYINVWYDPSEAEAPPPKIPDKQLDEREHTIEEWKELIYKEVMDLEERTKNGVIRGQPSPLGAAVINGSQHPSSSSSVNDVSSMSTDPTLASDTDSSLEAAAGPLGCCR
For test [16], the target named is Protein kinase C alpha type (Homo sapiens) (UniProt P17252). The test can be described thus: Inhibition of PKCalpha at 1 uM relative to control.
Test [17] deals with Dual specificity tyrosine-phosphorylation-regulated kinase 1A (Homo sapiens) (UniProt Q13627). The test can be described thus: Inhibition of DYRK1A at 1 uM relative to control.
Test [18] has as its target T3, Serine/threonine-protein kinase 3 (Homo sapiens) (UniProt Q13188).
T3 sequence (whole entry): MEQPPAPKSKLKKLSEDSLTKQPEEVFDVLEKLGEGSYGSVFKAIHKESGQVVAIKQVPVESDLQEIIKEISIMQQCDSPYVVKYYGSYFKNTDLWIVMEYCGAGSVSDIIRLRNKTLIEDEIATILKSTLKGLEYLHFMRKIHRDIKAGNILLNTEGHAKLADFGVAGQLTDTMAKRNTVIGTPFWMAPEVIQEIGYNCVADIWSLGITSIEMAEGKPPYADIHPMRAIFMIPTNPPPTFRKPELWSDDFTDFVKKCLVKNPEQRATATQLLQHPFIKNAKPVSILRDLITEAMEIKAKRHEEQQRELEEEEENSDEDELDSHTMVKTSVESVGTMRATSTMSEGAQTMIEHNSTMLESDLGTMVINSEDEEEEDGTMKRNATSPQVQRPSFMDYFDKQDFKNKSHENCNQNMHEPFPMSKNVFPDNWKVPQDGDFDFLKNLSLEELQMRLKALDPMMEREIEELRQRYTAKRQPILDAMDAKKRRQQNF
The test can be described thus: Inhibition of MST2 at 1 uM relative to control.

The target in test [19] is MAP/microtubule affinity-regulating kinase 3 (Homo sapiens) (UniProt P27448). The experiment in a line: Inhibition of MARK3 at 1 uM relative to control.
MAP/microtubule affinity-regulating kinase 3 (Homo sapiens), sequence (P27448 whole entry, looked up): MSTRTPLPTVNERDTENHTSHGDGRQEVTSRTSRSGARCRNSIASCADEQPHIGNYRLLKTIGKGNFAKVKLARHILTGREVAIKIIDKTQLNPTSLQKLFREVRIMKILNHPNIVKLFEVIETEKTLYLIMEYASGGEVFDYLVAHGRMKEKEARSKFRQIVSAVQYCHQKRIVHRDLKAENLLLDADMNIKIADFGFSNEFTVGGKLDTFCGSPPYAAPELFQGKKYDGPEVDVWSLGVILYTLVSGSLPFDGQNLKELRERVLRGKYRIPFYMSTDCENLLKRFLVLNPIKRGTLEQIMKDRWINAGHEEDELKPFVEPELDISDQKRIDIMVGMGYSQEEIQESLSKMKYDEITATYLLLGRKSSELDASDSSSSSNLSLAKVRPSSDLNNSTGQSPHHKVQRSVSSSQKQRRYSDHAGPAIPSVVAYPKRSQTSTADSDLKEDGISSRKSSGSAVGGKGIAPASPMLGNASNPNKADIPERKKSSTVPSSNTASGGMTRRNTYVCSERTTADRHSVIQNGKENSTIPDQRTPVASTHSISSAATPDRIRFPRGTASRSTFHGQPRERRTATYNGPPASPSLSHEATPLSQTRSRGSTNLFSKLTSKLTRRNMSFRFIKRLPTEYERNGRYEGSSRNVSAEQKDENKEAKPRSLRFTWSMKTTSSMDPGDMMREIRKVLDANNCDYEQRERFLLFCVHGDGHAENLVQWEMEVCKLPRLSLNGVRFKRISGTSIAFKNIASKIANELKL
Test [20] in a line: Inhibition of p38S at 1 uM relative to control.

Serine/threonine-protein kinase B-raf, sequence (P15056 2-766 V600E limits assumed): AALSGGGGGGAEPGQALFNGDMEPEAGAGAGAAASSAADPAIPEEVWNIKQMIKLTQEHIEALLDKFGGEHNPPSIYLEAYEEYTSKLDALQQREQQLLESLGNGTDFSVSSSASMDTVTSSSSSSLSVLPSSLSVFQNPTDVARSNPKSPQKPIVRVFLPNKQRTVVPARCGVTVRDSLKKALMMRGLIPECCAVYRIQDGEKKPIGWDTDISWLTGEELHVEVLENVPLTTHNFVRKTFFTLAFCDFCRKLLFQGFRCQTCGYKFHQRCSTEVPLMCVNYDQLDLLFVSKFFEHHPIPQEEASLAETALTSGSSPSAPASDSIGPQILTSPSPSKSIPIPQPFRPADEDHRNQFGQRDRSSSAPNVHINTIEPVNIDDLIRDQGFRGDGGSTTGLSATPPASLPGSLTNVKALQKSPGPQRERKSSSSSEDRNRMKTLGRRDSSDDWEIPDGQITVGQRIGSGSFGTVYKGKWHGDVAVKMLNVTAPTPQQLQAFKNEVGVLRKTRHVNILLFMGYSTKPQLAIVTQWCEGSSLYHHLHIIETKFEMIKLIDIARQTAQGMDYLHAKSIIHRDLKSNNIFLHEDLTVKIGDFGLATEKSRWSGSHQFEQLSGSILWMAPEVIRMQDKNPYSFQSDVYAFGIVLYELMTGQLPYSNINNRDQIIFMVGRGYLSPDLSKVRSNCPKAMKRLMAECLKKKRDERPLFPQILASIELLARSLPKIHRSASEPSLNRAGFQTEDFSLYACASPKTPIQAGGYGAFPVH
Serine/threonine-protein kinase N2 (Homo sapiens), sequence (Q16513 whole entry, looked up): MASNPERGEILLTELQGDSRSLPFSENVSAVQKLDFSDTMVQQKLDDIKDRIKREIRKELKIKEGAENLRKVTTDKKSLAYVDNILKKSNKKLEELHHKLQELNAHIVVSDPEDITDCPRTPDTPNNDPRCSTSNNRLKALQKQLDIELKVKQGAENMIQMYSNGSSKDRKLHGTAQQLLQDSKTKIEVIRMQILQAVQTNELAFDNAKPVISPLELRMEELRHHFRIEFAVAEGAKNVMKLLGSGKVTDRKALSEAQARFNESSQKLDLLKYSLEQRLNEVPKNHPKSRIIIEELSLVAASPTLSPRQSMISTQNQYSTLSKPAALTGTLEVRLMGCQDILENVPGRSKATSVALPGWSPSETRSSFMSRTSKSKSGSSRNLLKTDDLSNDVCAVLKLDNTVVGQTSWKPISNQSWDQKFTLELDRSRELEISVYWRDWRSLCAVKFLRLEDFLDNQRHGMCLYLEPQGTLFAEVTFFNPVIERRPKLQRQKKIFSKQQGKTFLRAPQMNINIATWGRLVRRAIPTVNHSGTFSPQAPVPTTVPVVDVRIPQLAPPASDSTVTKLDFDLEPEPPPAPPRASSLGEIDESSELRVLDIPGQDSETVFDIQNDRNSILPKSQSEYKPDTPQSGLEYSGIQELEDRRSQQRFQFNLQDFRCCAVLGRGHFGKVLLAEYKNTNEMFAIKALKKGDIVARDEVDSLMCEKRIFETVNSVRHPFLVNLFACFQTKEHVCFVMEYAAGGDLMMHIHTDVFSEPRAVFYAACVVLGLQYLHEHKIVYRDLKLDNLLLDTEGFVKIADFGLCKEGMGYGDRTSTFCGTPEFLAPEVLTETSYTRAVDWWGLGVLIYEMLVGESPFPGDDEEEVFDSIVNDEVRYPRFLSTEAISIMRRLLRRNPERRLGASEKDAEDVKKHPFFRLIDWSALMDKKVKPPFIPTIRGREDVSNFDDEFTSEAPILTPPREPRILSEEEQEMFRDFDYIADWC

In turn, `CSc1cc(Oc2ccnc3[nH]c(=O)[nH]c23)ccc1NC(=O)Nc1cccc(C(F)(F)F)c1` registered an IC50 in [1] of 1300 nM. Besides, the residual activity in test [2] is under 25%; in test [3], under 25%; in test [4], 100%; in [5], 100%; in test [6] it was 100%; in test [7], 100%. In addition, the residual activity in test [8] was 100%; in test [9], under 25%; in [10], 100%; in test [11] it was 100%; in test [12], 100%; in [13], 100%. Moreover, the residual activity in test [14] was found to be 100%; in test [15] it was 100%; in test [16] it was 75%; in test [17] it was 100%; in [18], 75%; in test [19], 75%. Besides, the residual activity in test [20] came to 50%.
`O=C(Nc1cc(C(F)(F)F)ccc1F)Nc1ccc(Oc2ccnc3[nH]c(=O)[nH]c23)c2ccccc12`: half-maximal inhibition in test [1] (IC50) was put at 214 nM. Further, the residual activity in test [2] was 100%; in test [3], under 25%; in test [4], 100%; in [5], 50%; in test [6], 100%; in test [7], 100%. For the same compound, the residual activity in test [8] is 100%; in test [9], under 25%; in [10], 100%; in [11] it was 75%; in test [12], 100%; in test [13], 100%. The residual activity in test [14] came out at 100%; in test [15], 75%; in test [16], 75%; in test [17], 100%; in test [18], 100%; in test [19], 75%. The compound further came in with a residual activity in test [20] of 75%.
Consider `CC(C)(C)c1cccc(NC(=O)Nc2ccc(Oc3ccnc4[nH]c(=O)[nH]c34)c3ccccc23)c1`, for which the IC50 in [1] came to 19300 nM. Besides, the residual activity in test [2] is under 25%; in [3] it was under 25%; in test [4], under 25%; in [5], under 25%; in [6] it was 75%; in [7], 75%. Moreover, the residual activity in test [8] was 75%; in test [9], 50%; in [10], 75%; in test [11], 75%; in test [12], 75%; in test [13] it was 100%. Also, the residual activity in [14] is 100%; in test [15], 75%; in [16], 75%; in test [17] it was 100%; in test [18], 75%; in test [19] it was 100%. The compound further gave a residual activity in test [20] of 50%.
